Assay results published in ChEMBL document CHEMBL3045078, “Insecticidal effect and chemical composition of the volatile oil from Bergenia ligulata” (2011).
Activity calls are given as the source filed them. The calls are words filed in the database; no cut-off is given here.

How the values were obtained:
Drosophila melanogaster [1] = test: Adulticidal activity against adult Drosophila melanogaster (males/females 1:1 ratio) assessed as mortality measured after 3 hr; format: functional
In short: (§1)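 Topical dose applied to the abdomen of ice-immobilised adults, 5–7 days old, in 0.5 μL acetone. Controls received acetone only. Flies were held at 25 °C, RH >60%, on a 12 h light/dark cycle. Thirty flies per dose, three replicates. Survival was recorded 3 h after treatment. Mortality means inability to move, with recovery checked.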

Drosophila melanogaster [2] = test: Adulticidal activity against adult Drosophila melanogaster (males/females 1:1 ratio) assessed as mortality at 0.5 ng/adult measured after 3 hr; format: functional, organism-based
Drosophila melanogaster [3] = test: Adulticidal activity against adult Drosophila melanogaster (males/females 1:1 ratio) assessed as mortality at 1 ng/adult measured after 3 hr; format: functional, organism-based
Drosophila melanogaster [4] = test: Adulticidal activity against adult Drosophila melanogaster (males/females 1:1 ratio) assessed as mortality at 2 ng/adult measured after 3 hr; format: functional, organism-based; in short: as §1
Drosophila melanogaster [5] = test: Adulticidal activity against adult Drosophila melanogaster (males/females 1:1 ratio) assessed as mortality at 20 ng/adult measured after 3 hr; format: functional, organism-based; in short: as §1

SMILES | LD50 (Drosophila melanogaster [1]) [µg] | Activity (Drosophila melanogaster [2]) | Activity (Drosophila melanogaster [3]) | Activity (Drosophila melanogaster [4]) | Activity (Drosophila melanogaster [5])
C[C@@H]1CC[C@H]2[C@H](C)CC[C@@H](c3ccoc3)N2C1 [(-)-7-EPI-DEOXYNUPHARIDINE] | 0.9 | – | – | – | –
COc1ccc2c(c1OC)CN1CCc3cc4c(cc3[C@@H]1C2)OCO4 [CANADINE] | 2.5 | – | – | – | –
C[C@H]1CC=CC(=O)O1 [(+)-(6S)-PARASORBIC ACID] | 1.44 | inactive | inactive | Active | Active
C=C(C)[C@H]1Cc2c(ccc3c2O[C@@H]2COc4cc(OC)c(OC)cc4[C@@H]2C3=O)O1 [ROTENONE] | 3.68 | – | – | – | –
